Data as given in ChEMBL document CHEMBL2062460, “Disubstituted thiourea derivatives and their activity on CNS: synthesis and biological evaluation” (Eur J Med Chem, 2012).
Values after ≈ are worked out from the molar mass of the structure shown. Active and inactive are the calls of the source. The calls are words filed in the database; no cut-off is given here.

How the values were obtained:
Enterococcus hirae = test: Antibacterial activity against Enterococcus hirae ATCC 10541 after 18 hrs by twofold serial agar dilution technique; format: functional; settings: ATCC 10541, 18 h
[1] = system: Staphylococcus epidermidis; test: Antibacterial activity against methicillin-resistant Staphylococcus epidermidis clinical isolate 317/08 after 18 hrs by twofold serial agar dilution technique; format: functional; settings: clinical isolate 317/08, 18 h
In short: (§1)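 Clinical isolates came from patients in Warsaw Medical University Hospitals and were classed as methicillin-susceptible or -resistant. MIC was determined by twofold serial agar dilution on Mueller–Hinton II agar (CLSI), 3.125–400 µg/mL in agar, with compounds in methanol or DMSO. Inoculum was 10^4 CFU/mL and plates were read after 18 h at 35 °C.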

[2] = system: Staphylococcus epidermidis; test: Antibacterial activity against Staphylococcus epidermidis ATCC 12228 after 18 hrs by twofold serial agar dilution technique; format: functional; settings: ATCC 12228, 18 h
In short: (§2)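 Twofold serial agar dilution on Mueller–Hinton II agar, following CLSI guidelines. Compounds were dissolved in methanol or DMSO and tested at final agar concentrations of 3.125–400 µg/mL. Final inoculum was 10^4 CFU/mL.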

Staphylococcus aureus [3] = test: Antibacterial activity against Staphylococcus aureus ATCC 6538 at 400 ug/disc after 18 hrs by disc diffusion method; format: functional; settings: ATCC 6538, 18 h, read-out: DIZ
In short: (§3)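 Disc diffusion per CLSI on Mueller–Hinton II agar; 9 mm paper discs loaded from methanol or DMSO solutions to 400 µg per disc, dried; growth inhibition zone diameter read after 18 h at 35 °C.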

Pseudomonas aeruginosa [4] = test: Antibacterial activity against Pseudomonas aeruginosa ATCC 15442 at 400 ug/disc after 18 hrs by disc diffusion method; format: functional, organism-based; in short: as §3
Staphylococcus aureus [5] = test: Antibacterial activity against methicillin-susceptible Staphylococcus aureus clinical isolate 369/09 after 18 hrs by twofold serial agar dilution technique; format: functional; settings: clinical isolate 369/09, 18 h; in short: as §1
Escherichia coli [6] = test: Antibacterial activity against Escherichia coli ATCC 25922 at 400 ug/disc after 18 hrs by disc diffusion method; format: functional, organism-based; in short: as §3
Staphylococcus aureus [7] = test: Antibacterial activity against methicillin-susceptible Staphylococcus aureus clinical isolate 261/08 after 18 hrs by twofold serial agar dilution technique; format: functional; settings: clinical isolate 261/08, 18 h; in short: as §1
Staphylococcus aureus [8] = test: Antibacterial activity against methicillin-resistant Staphylococcus aureus clinical isolate 356/09 after 18 hrs by twofold serial agar dilution technique; format: functional; settings: clinical isolate 356/09, 18 h; in short: as §1
Micrococcus luteus = test: Antibacterial activity against Micrococcus luteus ATCC 9341 after 18 hrs by twofold serial agar dilution technique; format: functional; settings: ATCC 9341, 18 h
Staphylococcus aureus [9] = test: Antibacterial activity against methicillin-susceptible Staphylococcus aureus clinical isolate 269/08 after 18 hrs by twofold serial agar dilution technique; format: functional; settings: clinical isolate 269/08, 18 h; in short: as §1
[10] = system: Staphylococcus epidermidis; test: Antibacterial activity against methicillin-resistant Staphylococcus epidermidis clinical isolate 343/09 after 18 hrs by twofold serial agar dilution technique; format: functional; settings: clinical isolate 343/09, 18 h; in short: as §1
Candida albicans [11] = test: Antifungal activity against Candida albicans ATCC 10231 at 400 ug/disc after 18 hrs by disc diffusion method; format: functional, organism-based
In short: (§4)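 Yeasts tested by disc diffusion (CLSI) on RPMI agar with 2% glucose; 9 mm paper discs bearing 400 µg compound from methanol or DMSO solution; inhibition zone diameter read after 18 h at 35 °C.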

[12] = system: Staphylococcus epidermidis; test: Antibacterial activity against methicillin-resistant Staphylococcus epidermidis clinical isolate 311/08 after 18 hrs by twofold serial agar dilution technique; format: functional; settings: clinical isolate 311/08, 18 h; in short: as §1
Staphylococcus aureus [13] = test: Antibacterial activity against methicillin-susceptible Staphylococcus aureus clinical isolate 339/09 after 18 hrs by twofold serial agar dilution technique; format: functional; settings: clinical isolate 339/09, 18 h; in short: as §1
Staphylococcus aureus [14] = test: Antibacterial activity against Staphylococcus aureus ATCC 29213 after 18 hrs by twofold serial agar dilution technique; format: functional; settings: ATCC 29213, 18 h; in short: as §2
Pseudomonas aeruginosa [15] = test: Antibacterial activity against Pseudomonas aeruginosa NCTC 6749 at 400 ug/disc after 18 hrs by disc diffusion method; format: functional, organism-based; in short: as §3
Staphylococcus aureus [16] = test: Antibacterial activity against methicillin-resistant Staphylococcus aureus clinical isolate 275/08 after 18 hrs by twofold serial agar dilution technique; format: functional; settings: clinical isolate 275/08, 18 h; in short: as §1
Candida albicans [17] = test: Antifungal activity against Candida albicans ATCC 90028 at 400 ug/disc after 18 hrs by disc diffusion method; format: functional, organism-based; in short: as §4
Candida parapsilosis = test: Antifungal activity against Candida parapsilosis ATCC 22019 at 400 ug/disc after 18 hrs by disc diffusion method; format: functional, organism-based; in short: as §4
Staphylococcus aureus [18] = test: Antibacterial activity against methicillin-resistant Staphylococcus aureus clinical isolate 329/08 after 18 hrs by twofold serial agar dilution technique; format: functional; settings: clinical isolate 329/08, 18 h; in short: as §1
[19] = system: Staphylococcus epidermidis; test: Antibacterial activity against Staphylococcus epidermidis ATCC 12228 at 400 ug/disc after 18 hrs by disc diffusion method; format: functional; in short: as §3
[20] = system: Staphylococcus epidermidis; test: Antibacterial activity against methicillin-resistant Staphylococcus epidermidis clinical isolate 377/09 after 18 hrs by twofold serial agar dilution technique; format: functional; settings: clinical isolate 377/09, 18 h; in short: as §1
Escherichia coli [21] = test: Antibacterial activity against Escherichia coli ATCC 10538 at 400 ug/disc after 18 hrs by disc diffusion method; format: functional, organism-based; in short: as §3
Pseudomonas aeruginosa [22] = test: Antibacterial activity against Pseudomonas aeruginosa ATCC 27853 at 400 ug/disc after 18 hrs by disc diffusion method; format: functional, organism-based; in short: as §3
Staphylococcus aureus [23] = test: Antibacterial activity against methicillin-resistant Staphylococcus aureus clinical isolate 307/08 after 18 hrs by twofold serial agar dilution technique; format: functional; settings: clinical isolate 307/08, 18 h; in short: as §1
Staphylococcus aureus [24] = test: Antibacterial activity against Staphylococcus aureus ATCC 25923 after 18 hrs by twofold serial agar dilution technique; format: functional; settings: ATCC 25923, 18 h; in short: as §2
Staphylococcus aureus [25] = test: Antibacterial activity against methicillin-resistant Staphylococcus aureus clinical isolate 309/08 after 18 hrs by twofold serial agar dilution technique; format: functional; settings: clinical isolate 309/08, 18 h; in short: as §1
[26] = system: Staphylococcus epidermidis; test: Antibacterial activity against methicillin-resistant Staphylococcus epidermidis clinical isolate 340/09 after 18 hrs by twofold serial agar dilution technique; format: functional; settings: clinical isolate 340/09, 18 h; in short: as §1
Staphylococcus aureus [27] = test: Antibacterial activity against methicillin-susceptible Staphylococcus aureus clinical isolate 267/08 after 18 hrs by twofold serial agar dilution technique; format: functional; settings: clinical isolate 267/08, 18 h; in short: as §1
Bacillus cereus = test: Antibacterial activity against Bacillus cereus ATCC 11778 at 400 ug/disc after 18 hrs by disc diffusion method; format: functional; settings: ATCC 11778, 18 h, read-out: DIZ; in short: as §3
Staphylococcus aureus [28] = test: Antibacterial activity against methicillin-resistant Staphylococcus aureus clinical isolate 306/08 after 18 hrs by twofold serial agar dilution technique; format: functional; settings: clinical isolate 306/08, 18 h; in short: as §1
Bacillus subtilis = test: Antibacterial activity against Bacillus subtilis ATCC 6633 after 18 hrs by twofold serial agar dilution technique; format: functional; settings: ATCC 6633, 18 h
Staphylococcus aureus [29] = test: Antibacterial activity against methicillin-susceptible Staphylococcus aureus clinical isolate 268/08 after 18 hrs by twofold serial agar dilution technique; format: functional; settings: clinical isolate 268/08, 18 h; in short: as §1
Staphylococcus aureus [30] = test: Antibacterial activity against methicillin-resistant Staphylococcus aureus clinical isolate 277/08 after 18 hrs by twofold serial agar dilution technique; format: functional; settings: clinical isolate 277/08, 18 h; in short: as §1
Staphylococcus aureus [31] = test: Antibacterial activity against Staphylococcus aureus NCTC 4163 at 400 ug/disc after 18 hrs by disc diffusion method; format: functional; settings: NCTC 4163, 18 h, read-out: DIZ; in short: as §3
Staphylococcus aureus [32] = test: Antibacterial activity against methicillin-susceptible Staphylococcus aureus clinical isolate 372/09 after 18 hrs by twofold serial agar dilution technique; format: functional; settings: clinical isolate 372/09, 18 h; in short: as §1

| SMILES | MIC (Enterococcus hirae) | MIC [1] | MIC [2] | zone of inhibition at 400 µg/disc (Staphylococcus aureus [3]) | diameter of the inhibition zone (DIZ) (Pseudomonas aeruginosa [4]) | MIC (Staphylococcus aureus [5]) | diameter of the inhibition zone (DIZ) (Escherichia coli [6]) | MIC (Staphylococcus aureus [7]) | MIC (Staphylococcus aureus [8]) | MIC (Micrococcus luteus) | MIC (Staphylococcus aureus [9]) | MIC [10] | diameter of the inhibition zone (DIZ) (Candida albicans [11]) | MIC [12] | MIC (Staphylococcus aureus [13]) | MIC (Staphylococcus aureus [14]) | diameter of the inhibition zone (DIZ) (Pseudomonas aeruginosa [15]) | MIC (Staphylococcus aureus [16]) | diameter of the inhibition zone (DIZ) (Candida albicans [17]) | diameter of the inhibition zone (DIZ) (Candida parapsilosis) | other results |
| --- | --- | --- | --- | --- | --- | --- | --- | --- | --- | --- | --- | --- | --- | --- | --- | --- | --- | --- | --- | --- | --- |
| S=C(Nc1ccc(Cl)cc1)Nc1nc[nH]n1 | 200 µg/mL (≈ 788 µM) | 25 µg/mL (≈ 98.5 µM) | 25 µg/mL (≈ 98.5 µM) | 15 mm | inactive | 25 µg/mL (≈ 98.5 µM) | inactive | 25 µg/mL (≈ 98.5 µM) | 25 µg/mL (≈ 98.5 µM) | 25 µg/mL (≈ 98.5 µM) | 25 µg/mL (≈ 98.5 µM) | 25 µg/mL (≈ 98.5 µM) | inactive | 25 µg/mL (≈ 98.5 µM) | 25 µg/mL (≈ 98.5 µM) | 25 µg/mL (≈ 98.5 µM) | inactive | 25 µg/mL (≈ 98.5 µM) | inactive | inactive | MIC (Staphylococcus aureus [18]): 25 µg/mL (≈ 98.5 µM); zone of inhibition at 400 µg/disc ([19]; ATCC 12228, 18 h, read-out: DIZ): 20 mm; MIC [20]: 25 µg/mL (≈ 98.5 µM); diameter of the inhibition zone (DIZ) (Escherichia coli [21]): inactive; diameter of the inhibition zone (DIZ) (Pseudomonas aeruginosa [22]): inactive; MIC (Staphylococcus aureus [23]): 25 µg/mL (≈ 98.5 µM); MIC (Staphylococcus aureus [24]): 25 µg/mL (≈ 98.5 µM); MIC (Staphylococcus aureus [25]): 25 µg/mL (≈ 98.5 µM); MIC [26]: 12.5 µg/mL (≈ 49.3 µM); MIC (Staphylococcus aureus [27]): 25 µg/mL (≈ 98.5 µM); zone of inhibition at 400 µg/disc (Bacillus cereus): 16 mm; MIC (Staphylococcus aureus [28]): 25 µg/mL (≈ 98.5 µM); MIC (Bacillus subtilis): 12.5 µg/mL (≈ 49.3 µM); MIC (Staphylococcus aureus [29]): 25 µg/mL (≈ 98.5 µM); MIC (Staphylococcus aureus [30]): 50 µg/mL (≈ 197 µM); zone of inhibition at 400 µg/disc (Staphylococcus aureus [31]): 23 mm; MIC (Staphylococcus aureus [32]): 25 µg/mL (≈ 98.5 µM) |
| S=C(Nc1ccc(I)cc1)Nc1nc[nH]n1 | 400 µg/mL (≈ 1160 µM) | 50 µg/mL (≈ 145 µM) | 25 µg/mL (≈ 72.4 µM) | 12 mm | inactive | 50 µg/mL (≈ 145 µM) | inactive | 25 µg/mL (≈ 72.4 µM) | 50 µg/mL (≈ 145 µM) | 12.5 µg/mL (≈ 36.2 µM) | 25 µg/mL (≈ 72.4 µM) | 50 µg/mL (≈ 145 µM) | inactive | 50 µg/mL (≈ 145 µM) | 50 µg/mL (≈ 145 µM) | 25 µg/mL (≈ 72.4 µM) | inactive | 50 µg/mL (≈ 145 µM) | inactive | inactive | MIC (Staphylococcus aureus [18]): 25 µg/mL (≈ 72.4 µM); diameter of the inhibition zone (DIZ) [19]: inactive; MIC [20]: 25 µg/mL (≈ 72.4 µM); diameter of the inhibition zone (DIZ) (Escherichia coli [21]): inactive; diameter of the inhibition zone (DIZ) (Pseudomonas aeruginosa [22]): inactive; MIC (Staphylococcus aureus [23]): 50 µg/mL (≈ 145 µM); MIC (Staphylococcus aureus [24]): 25 µg/mL (≈ 72.4 µM); MIC (Staphylococcus aureus [25]): 25 µg/mL (≈ 72.4 µM); MIC [26]: 25 µg/mL (≈ 72.4 µM); MIC (Staphylococcus aureus [27]): 25 µg/mL (≈ 72.4 µM); zone of inhibition at 400 µg/disc (Bacillus cereus): 13 mm; MIC (Staphylococcus aureus [28]): 50 µg/mL (≈ 145 µM); MIC (Bacillus subtilis): 12.5 µg/mL (≈ 36.2 µM); MIC (Staphylococcus aureus [29]): 25 µg/mL (≈ 72.4 µM); MIC (Staphylococcus aureus [30]): 25 µg/mL (≈ 72.4 µM); zone of inhibition at 400 µg/disc (Staphylococcus aureus [31]): 12 mm; MIC (Staphylococcus aureus [32]): 25 µg/mL (≈ 72.4 µM) |
